The source made the active and inactive calls. No cut-off for these calls is given here.

In test [1] the test system is West Nile virus. As to the kind of experiment: Inhibition of West Nile virus NS2B-NS3 protease at 60 uM using Mca-KKR-GDap(DNP)AK-NH2 as substrate measured every 30 secs for 20 mins by FRET assay.
Test [2] can be described thus: Inhibition of West Nile virus NS2B-NS3 protease using Mca-KKR-GDap(DNP)AK-NH2 as substrate measured every 30 secs for 20 mins by FRET assay. Summed up:
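FRET read-out: protease cleavage of a peptide carrying a fluorophore and a quencher on either side of the cleavage site raises fluorescence in proportion to enzyme activity. IC50 is taken as the inhibitor concentration that lowers enzymatic activity by 50%.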

The test system of test [3] is West Nile virus. The experiment in a line: Mixed inhibition of West Nile virus NS2B-NS3 protease using Mca-KKR-GDap(DNP)AK-NH2 as substrate measured every 30 secs for 10 mins by Lineweaver-burk plot analysis.
Test [4] concerns West Nile virus. The experiment in a line: Inhibition of West Nile virus NS2B-NS3 protease using Mca-KKR-GDap(DNP)AK-NH2 as substrate measured every 30 secs for 5 mins in presence of Brij35 by FRET assay. In short, it runs like this:
(§1)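 Aggregation counter-screen run in the FRET protease assay, with inhibition followed across a range of detergent concentrations (0-0.2 %) of CHAPS and of Brij35.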

Test [5] relates to West Nile virus. The experiment in a line: Inhibition of West Nile virus NS2B-NS3 protease using Mca-KKR-GDap(DNP)AK-NH2 as substrate measured every 30 secs for 5 mins in presence of CHAPS by FRET assay. Summed up:
as §1

As for `COc1cc(C(=O)NS(=O)(=O)c2ccccc2C)ccc1Cn1ccc2cc(NC(=O)OC3CCCC3)ccc21`, the inhibition (as a rule, the change of the read-out against control, counted positive when it falls) in test [1] was 79%.

`CCOC(=O)Nc1ccc2c(c1)c(Cc1ccc(C(=O)NS(=O)(=O)c3ccccc3C)cc1OC)cn2C` came in with an inhibition in test [1] of 12%.

`COC(=O)c1ccc(Cc2cn(C)c3ccc(NC(=O)OC4CCCC4)cc23)c(OC)c1` gave an inhibition in test [1] of 12%.

In test [1], `Cn1ccc2cc(NC(=O)OC3CCCC3)ccc21` gave an inhibition of 6%.

For `COc1cc(C(=O)NS(=O)(=O)c2ccccc2)ccc1Cc1cn(C)c2ccc(NC(=O)OC3CCCC3)cc12`, the inhibition in test [1] worked out at 81%.

With `COc1cc(C(=O)NS(=O)(=O)c2ccccc2C)ccc1Cc1cn(C)c2ccc(NC(=O)Oc3ccccc3)cc12`, the inhibition in test [1] came to 92%. Moreover, in test [2], half-maximal inhibition (IC50) was put at 22 µM.

In the case of `COc1cc(C(=O)NS(=O)(=O)c2ccccc2C)ccc1Cc1cn(C)c2ccc(NC(=O)OC3CCCC3)cc12` [ZAFIRLUKAST], in test [2], it took 32 µM to reach half-maximal inhibition (IC50). Moreover, the inhibition result in test [3], in test [4] and in test [5] was “Active” each time.

In test [1], `COC(=O)c1ccc(Cn2ccc3cc(NC(=O)OC4CCCC4)ccc32)c(OC)c1` displayed an inhibition of 5%.

Turning to `Cc1ccccc1S(=O)(=O)NC(=O)c1ccc(Cc2cn(C)c3ccc(NC(=O)OC4CCCC4)cc23)cc1`, in test [1], the inhibition came out at 64%.

In test [1], `Cc1ccccc1S(=O)(=O)NC(=O)c1ccc(NC(=O)OC2CCCC2)cc1` showed an inhibition of 4%.

In test [1], `COc1cc(C(=O)NS(=O)(=O)c2ccccc2C)ccc1Cc1cccc(NC(=O)OC2CCCC2)c1` showed an inhibition of 30%.

In test [1], `COc1cc(C(=O)NS(=O)(=O)c2ccccc2C)ccc1Cc1cn(C)c2ccc(NC(=O)CC3CCCC3)cc12` showed an inhibition of 33%.

As to `COc1cc(C(=O)NCc2ccccc2)ccc1Cc1cn(C)c2ccc(NC(=O)OC3CCCC3)cc12`, the inhibition in test [1] amounted to 5%.
